Experimental data: ChEMBL document CHEMBL1148704, “First total synthesis of protoapigenone and its analogues as potent cytotoxic agents” (J Med Chem, 2007)

Experiments:
HepG2 = experiment: Cytotoxicity against human HepG2 cells after 72 hrs by MTT colorimetric method; assay type: functional, cell-based; conditions: HepG2, 72 h
[1] = Cytotoxicity against human Hep3B cells after 72 hrs by MTT colorimetric method; assay type: functional, cell-based, Hep 3B2
Summary of the method: (§1)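 Cell lines from ATCC, grown in RPMI-1640 with 10% FBS, 100 U/mL penicillin and 100 µg/mL streptomycin at 37 °C, humidified 5% CO₂. Seeded at 5000-10000 cells/well, treated on day two for 72 h. Attached cells then given MTT (0.5 mg/mL, 1 h), formazan solubilized in DMSO, colorimetric readout. IC₅₀ values reported.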

MDA-MB-231 = experiment: Cytotoxicity against human MDA-MB-231 cells after 72 hrs by MTT colorimetric method; assay type: functional, cell-based; conditions: MDA-MB-231, 72 h; summary of the method: as §1
MCF7 = experiment: Cytotoxicity against human MCF7 cells after 72 hrs by MTT colorimetric method; assay type: functional, cell-based; conditions: MCF7, 72 h; summary of the method: as §1
A549 = experiment: Cytotoxicity against human A549 cells after 72 hrs by MTT colorimetric method; assay type: functional, cell-based; conditions: A549, 72 h; summary of the method: as §1

Row | SMILES | IC50 (HepG2) | IC50 [1] | IC50 (MDA-MB-231) | IC50 (MCF7) | IC50 (A549)
1 | COc1cc(O)c2c(=O)cc(C3(O)C=CC(=O)C=C3)oc2c1 | 0.57 µM | 0.67 µM | 0.43 µM | 1.7 µM | 3.1 µM
2 | O=C1C=CC(O)(c2cc(=O)c3c(ccc4ccccc43)o2)C=C1 | 3.55 µM | 0.3 µM | 0.39 µM | 0.66 µM | 1.81 µM
3 | COC1(c2cc(=O)c3c(ccc4ccccc43)o2)C=CC(=O)C=C1 | 9.94 µM | 1.1 µM | 1.16 µM | 2.7 µM | 25.8 µM
4 | COc1cc(OC)c2c(=O)cc(C3(O)C=CC(=O)C=C3)oc2c1 | 5.03 µM | 0.67 µM | 0.54 µM | 1.21 µM | 1.27 µM
5 | O=C1C=CC(O)(c2cc(=O)c3ccccc3o2)C=C1 | 6.73 µM | 1.26 µM | 0.71 µM | 1.73 µM | 5.24 µM
6 | O=C1C=CC(O)(c2cc(=O)c3c(O)cccc3o2)C=C1 | 4.96 µM | 1.3 µM | 0.67 µM | 3.44 µM | 5.07 µM
7 | COC1(c2cc(=O)c3c(O)cccc3o2)C=CC(=O)C=C1 | 26.9 µM | 2.32 µM | 1.9 µM | 5.46 µM | 57.6 µM
8 | COc1cc(OC)c2c(=O)cc(C3(OC)C=CC(=O)C=C3)oc2c1 | 27 µM | 3.78 µM | 4.7 µM | 4.21 µM | > 61 µM
9 | COC1(c2cc(=O)c3ccccc3o2)C=CC(=O)C=C1 | 40.9 µM | 5.41 µM | 5.49 µM | 7.99 µM | > 74.6 µM
10 | COC1(c2cc(=O)c3ccc4ccccc4c3o2)C=CC(=O)C=C1 | 14.4 µM | 0.6 µM | 1.07 µM | 2.96 µM | 28.3 µM
11 | COCOc1cc(O)c2c(=O)cc(C3(O)C=CC(=O)C=C3)oc2c1 | 15.6 µM | 2.39 µM | 1.73 µM | 5.24 µM | 24.6 µM
12 | COc1cccc2c1C(=O)c1c(O)c3c(c(O)c1C2=O)C[C@@](O)(C(=O)CO)C[C@@H]3O[C@H]1C[C@H](N)[C@H](O)[C@H](C)O1 [DOXORUBICIN] |  | 0.62 µM | 0.14 µM | 0.74 µM | 0.36 µM
13 | O=C1C=CC(O)(c2cc(=O)c3c(O)cc(O)cc3o2)C=C1 [PROTOAPIGENONE] | 8.11 µM | 2.27 µM | 1.43 µM | 3.74 µM | 13.8 µM
